Test results: the RNAGym collection of RNA variant scans (doi:10.1126/science.aae0568)
Fewer inactive variants are shown than the library holds.

B1: tRNA (parent)
chain: GUUCCGUUGGCGUAAUGGUAACGCGUCUCCCUCCUAAGGAGAAGACUGCGGGUUCGAGUCCCGUACGGAACG

Variants of: B1
Assay: yeast fitness relative to wild type (ratio to wild type); higher = fitter; tRNA-Arg(CCU), competitive growth, 37 C, YPD
Outline: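 For this measurement, the tRNA-Arg(CCU) gene was varied by chemical synthesis at a 3% per-site mutation rate across 69 sites, and each variant was placed at the native genomic locus in Saccharomyces cerevisiae. The pooled strains went through a 24-hour competition in YPD at 37°C in six parallel replicates, with amplicons from start and end populations read by 100-nucleotide paired-end sequencing. Darwinian fitness relative to wild type followed from the change in each genotype's frequency. Genotypes needed ≥ 100 starting reads, and estimates < 0.5 were set to 0.5.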

Variant | yeast fitness
GUUCCGUUGGCGUAAUGGUAACGCGUCUCCCUCCUAAGGGGAAGACUGCGGGUUCGAGUCCCGUUCGGAACG [A40G A65U] | 0.813
GGUCCGUUGGCGUAAUGGUAACGCGUCUCCCUCCUAAGGAGAAGACUGCGGAUUCGAGUCCCGUACGGAACG [U2G G52A] | 0.774
GUUCCGUUGGGGUAAUGGUAACGCGCCUCCCUCCUAAGGAGAAGACUGCGGGUUCGAGUCUGGUACGGAACG [C11G U26C C61U C62G] | 0.62
GUUCAGUUGGCGUAUUGGUAACGCGUCUCCGUCCUAAGAAGAAGACUGUGGGUUCGAAUCCCGUACAGAACG [C5A A15U C31G G39A C49U G58A G67A] | ≤ 0.5
GUCCCGUUGGCGUAAUGGUAACGCGUCUUGCUCCUAAGCAGAAGACUGCGGGUUCGAGUACCGUACGGAACG [U3C C29U C30G G39C C60A] | ≤ 0.5
GUUCCGUUGGCGUAAUGGUAACACGUCUUACUCCUAAGGAGUAGACUGCGGGAUCGAGUCCCGUACGGAACG [G23A C29U C30A A42U U53A] | ≤ 0.5
GUUCCGUAGGCGUAAUGCUAACGAGUCUCCCCCCUAAGGAGAAGACUGCGGGUUCGAGUCCCGCGCGGAACG [U8A G18C C24A U32C U64C A65G] | ≤ 0.5
GGUCCGUUGGCGUAAUAGUAACGUGUCUCCCUCCUUUGGAGAAGACUGCGGGUUCGAGUCCCGUACGGAACG [U2G G17A C24U A36U A37U] | 0.585
GUUCCGUUGGCGUAAUGGUAACGGGUCUCUCUCCUAAGGAGAACACUGCGGGUUCGAGUCCCGUACGGAACG [C24G C30U G44C] | ≤ 0.5
GUUCCGUUGGUGUAAUGGUAACGCGUCUCCAUCCUAGGGAGAAGACUGCGGGUUCGAGUCCCGUACGGAACG [C11U C31A A37G] | ≤ 0.5
GUUCCGUUGGCGUAAUCGUAACGCGUCUCGCUCCUAAGGAGAAGACUGCGGGUUCGCGUCGCGUACGGAACG [G17C C30G A57C C61G] | 0.613
GUUCCGUUGGCGUAAUGGUAACGCGUCUCCCUCCCAAGGAGAAGACUGCAGGUUCGAGUCCCGUACGGAACG [U35C G50A] | 0.927
GUUCCGUUGGCGUAACGGUAACGCGUCUCCCCCCUAAGCAGAAGACUGCGGGUUCGAGUCCCGUACGGAACG [U16C U32C G39C] | ≤ 0.5
GUUUCGUUGGCGUAAUGGUACCGCGUCUCCCUCCUAAGGAGAAGACUGCGGGUUCGAGUCCCGUACUGAACG [C4U A21C G67U] | ≤ 0.5
GUUCGGUUGCCGGAAUGGUAACGCGUCUCCCUCCUACGGAGAAGACUGCGGGUUCAAGUCCCGUUCGGAACG [C5G G10C U13G A37C G56A A65U] | 0.64
GUUCCGUUGGCGUAAUGGUAACGCGUCUCCCUCCUAAGGAGAACACUGCGGGUUCGACUCCCGUAUGGAACG [G44C G58C C66U] | 0.653
GUUCCGUUGGCGUAAUGAUUAUGCGUCACCCUUCUAAGGAGAACACUGCGGGUUCGAGUCCCGUACGGAACG [G18A A20U C22U U28A C33U G44C] | 0.524
GUUCCGUUGGCGUAAUGAUAAUGCGUCUCCCUCCUAAGGAGAAGACUGCGGGUUCGAGUCCCGUACGGAACG [G18A C22U] | 0.636
GUUCAGUUGGCGUAGUGGUAACGCAUCUCCCUCCUAAGGAGAAGACUGCGGGUUCGAGUCCCGUACGGAACG [C5A A15G G25A] | 0.583

Variant | yeast fitness
GUUCCGUUGGCGUAAUGGUUACGCGUCUCCCUCCUAAGGAGAAGAUUGCGGGUUGGAGUCCCGUACGGAACG [A20U C46U C55G] | 0.539
GUUCCAUUGGCGUAAUGGUAACGCGACUCCCUCCUAAGGAGAAGACUGCGGGUUCGAGUCCCGUACGGAACG [G6A U26A] | 0.95
GUUCCGUUGGCGUAAUGGUAACGCGUCUCCCUCGUAAGCAGAAGACUGCGGGUUCGAGUCCCGUACGGAACG [C34G G39C] | 0.58
GUUCCGUUGGCGGAAUGGUAACGCGUCGCCCUCCUAAGGAGAAGACUGCGGGUUCGUGUCCCGUCCGGCACG [U13G U28G A57U A65C A69C] | ≤ 0.5
GUUCCGUUGGCGUAAUGGUAACGCGUCUCCGUCCUAAGGAGAAGACUGCGGGUUCGACUCCCGUACGGAACG [C31G G58C] | 0.88
GUUCUGUUGGCGUAAUGAUAACGCCUCUCCCUCCUAAGGAGAAGACUGCGGGUUCGAGUCCCGUACGGCACG [C5U G18A G25C A69C] | ≤ 0.5
GUUCCGUUGGCGUAAUGGUAACGCGUCUCCCUCCUAAGGAGAAGCCUGCGGGUUGGAGUCCCGUACGGAACG [A45C C55G] | 0.528
GUUCCGCUGGCGUAAUGGUAACGCGUCUCCCUGCUAAGGAGAAGACUGCGGGUUCGAGUCCCGUACGGAGCG [U7C C33G A70G] | 0.57
GAUCAGUUGGCGUAAUGGUAACGCGUCUCCCUCCUAAGGAGAAGACUGCGGGUUCGAGUCCCGGAUGGAACG [U2A C5A U64G C66U] | ≤ 0.5
GUUCCGUUGGCGUAAUGGUAACGCGACUCCCUCCUAAGGAGAAGACUCCGGGUUCGAGUCCCGUACGGAACG [U26A G48C] | 0.78
GGUCCGUUGGCGUAAUGGUAACGCGUCUCCCUCCUAAGGAGAAGACUGUGGGUUCGAGUCCCGUACGGAACG [U2G C49U] | 0.957
GCUCCGUUGGCGUAAUGGUAACAUGUCUCCCUCCUAAGGAGAAGUCUGCGGGUUCGAGUACCGUACGGAACG [U2C G23A C24U A45U C60A] | 0.61
GCCCCGUUGGCGUAAUGGUAACGCGUCUCCCUCCUAAGGAGAAGGCUGCGGGUUCGAGUCACGUACGGAACG [U2C U3C A45G C61A] | ≤ 0.5
GUUCCGUUGGCGUAAUAGUAAUGCGUCUCCCUCCUAUGGAGAAGACAGCGGGUUCGAGUCCCGUACGCAACG [G17A C22U A37U U47A G68C] | ≤ 0.5
GUUCCGUUGGCGUGAUGGUUACGCGUCUCCCUCCUUAGGAGAAGACUGCGCCUUCGAGUUCCGUACAGAACG [A14G A20U A36U G51C G52C C60U G67A] | ≤ 0.5
GUUCCGUCGGCGUAAUGGUAACGCGUCGCCCUCCUAAGGAGAAGAGUGUGGGUUCGAGUCCCGUACGGCACG [U8C U28G C46G C49U A69C] | ≤ 0.5
GUUCCGUUGGAGUAACGGUAGCGCGUCUCCCUCCUAAGGAGAAGACUGCGGGUUCGAGUCCCGUACGAAACG [C11A U16C A21G G68A] | ≤ 0.5
GUUUCGUUGGCGUAGUGGUAACCCGUCUCCCUCCUAUGGAGAAGACUGCGGGUUCGAGUCCCGUACGGAACG [C4U A15G G23C A37U] | ≤ 0.5
